Usually Kd stands for the constant that tells how readily two partners part at equilibrium. Low values mean tighter binding, high ones weaker binding.

Several values for one entry are separate records, joined by “and”; a condition that tells them apart may be missing. Equal entries are not always repeated. Where two headings read alike, the source gives them in different places.

Test [1] concerns the target T1, Bst TRAP11 (Geobacillus stearothermophilus, UniProt Q9X6J6).
T1 sequence (Q9X6J6 1-74): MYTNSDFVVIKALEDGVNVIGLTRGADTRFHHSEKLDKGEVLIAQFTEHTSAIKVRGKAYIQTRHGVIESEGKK
The test is classed as binding, B. stearothermophilus. A digest of the protocol: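 Apo 11-mer protein dialysed into 400 mM ammonium acetate. Samples of 6.0–7.4 μM protein with 0–140 μM Trp (serial dilutions) were prepared fresh in parallel. Native MS on an Orbitrap UHMR at ~25°C. Relative abundances of Trp-bound states came from integrated peak areas, with binding-site concentration corrected by a quadratic independent-sites fit. Populations were fit globally to a nearest-neighbour model (ΔG₀, ΔGα) by Powell minimisation.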

Test [2] addresses T2, Bst TRAP12 ∆71 (Geobacillus stearothermophilus, UniProt Q9X6J6).
T2 sequence (Q9X6J6 1-69 limits assumed): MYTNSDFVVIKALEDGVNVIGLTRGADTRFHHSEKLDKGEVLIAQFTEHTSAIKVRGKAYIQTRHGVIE
The test is classed as binding, B. stearothermophilus. An outline of the steps:
(§1)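 Apo protein dialysed into 400 mM ammonium acetate, adjusted to pH 8 with NH₄OH. Samples of 6.0–7.4 μM protein with 0–140 μM Trp were prepared fresh in parallel. Native MS on an Orbitrap UHMR at ~25°C, each point in triplicate with different emitters. Abundances of the 0–12-bound states came from peak areas, with protein concentration corrected by a quadratic independent-sites fit. A 12-site NN model was fit globally by Powell minimisation; uncertainties are SD of three repeats.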

In test [3] the target is T3, Bha TRAP12 (Halalkalibacterium halodurans, UniProt Q9KCC6).
T3 sequence (Q9KCC6 1-76): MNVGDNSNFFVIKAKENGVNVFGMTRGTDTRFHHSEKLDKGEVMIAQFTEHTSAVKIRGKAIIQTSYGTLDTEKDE
In kind it is binding, B. halodurans. A digest of the protocol: as §1

In test [4] the target is T3, Bha TRAP12. Put plainly: Isothermal titration calorimetry, Trp into TRAP. Conditions: ITC 25°C, two-sites model. The test is classed as binding, B. halodurans. An outline of the steps:
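Tag-free protein (C-terminal ENLYFQ left after TEV cleavage), expressed in E. coli BL21(DE3), made Trp-free by Gdn-HCl denaturation, RP-HPLC, refolding and SEC, then dialysed into buffer A (100 mM NaCl, 50 mM NaPO₄, pH 8.0). 293 μM Trp (in dialysate) titrated into 23 μM protomers, 25°C, 307 rpm. Integrated heats fit to a two-sites model; oligomer concentration corrected via fitted n; 200-sample bootstrap confidence intervals.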
(Isothermal titration calorimetry measures the heat released or taken up as one component is titrated into another.)

The mark [5] stands for this setting: 1/(αK 0), NN model, dissociation constant for sites with one bound neighbor, ~25°C.
[6] abbreviates: 1/K 0, NN model, dissociation constant for isolated sites, ~25°C.
The mark [7] stands for this setting: NN model, sites with 1 occupied neighbor, ~25°C.
The mark [8] stands for this setting: NN model, sites with no occupied neighbors, room temperature ~25°C, 400 mM ammonium acetate.

With `N[C@@H](Cc1c[nH]c2ccccc12)C(=O)O` [Trp, tryptophan], the Kd in test [1] (setting [5]) was 4.4 ± 1.9 µM; in test [1] (setting [6]) it was 36 ± 12 µM; in test [2] (setting [5]) it was 7.8 ± 1.2 µM; in test [2] (setting [6]), 217 ± 13 µM; in test [3] (setting [5]) it was 2.8 ± 0.8 µM; in test [3] (setting [6]) it was 720 ± 140 µM. The same compound registered a Kd in test [4] (Kd,1 (Site 1), first Trp) of 1.8 ± 0.3 µM. Moreover, the “Cooperativity factor α” value is 8 and 8 ± 5 in test [1] (NN model, K N1/K 0); 28 and 28 ± 5 in test [2] (NN model, K N1/K 0); 256 and 256 ± 87 in test [3] (NN model, K N1/K 0, fold increase in affinity with one occupied neighbor). Further, in test [1] (NN model, between adjacent sites), the “coupling energy ΔG α” value is listed as −1.2 ± 0.3 kcal mol^−1 interaction^−1. The “ΔG 0 + ΔG α” value in test [1] (setting [7]) was -7.3 ± 0.3 kcal/mol; in test [2] (setting [7]) it was -7.0 ± 0.1 kcal/mol; in test [3] (setting [7]), -7.6 ± 0.2 kcal/mol. The figures for the “ΔG 0” value in test [1] (setting [8]), in test [2] (setting [8]) and in test [3] (setting [8]) were -6.1 ± 0.2 kcal/mol, -5.00 ± 0.03 kcal/mol and -4.3 ± 0.1 kcal/mol, respectively. Moreover, the “n (fitted binding sites), Site 1” value in test [4] (buffer A) is recorded as “≈ 1”. For the same compound, in test [4] (buffer A), the “n (fitted binding sites), Site 2” value is reported as ~ 11.
